ChEMBL document CHEMBL5634197, “Structural Evaluations of a Selective Human STINGA230 Agonist and Its Use in Macrophage Immunotherapies” (ACS Med Chem Lett, 2024)
Activity calls are given as the source filed them. The rule behind the calls is not given here.

How the values were obtained:
[1] = Agonist activity at N-terminal his/SUMO tagged STING A230 in human THP-1 cells transfected with ISRE reporter assessed as increase in cGAMP-induced ISRE activation incubated for 48 hrs by luminescence based analysis; format: cell-based
Macrophage [2] = experiment: Upregulation of MX1 expression in human Primary macrophage measured after 6 hrs by RT-qPCR analysis; format: functional, cell-based
Summary of the method: (§1)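 CD14+ monocytes from 3 healthy donors with STING G230 alleles were differentiated into macrophages with M-CSF. Cells were transduced with FG12-EF1p-EGFRt-p2A-STINGA230 lentivirus, mock-transduced or left untransduced. Three days after transduction they were stimulated for 6 h with DMSO vehicle or the agonist, and MX1 and IRF7 expression was measured by RT-qPCR.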

THP-1 [3] = experiment: Upregulation of MX1 expression in human THP-1 cells at 50 uM measured after 6 hrs by RT-qPCR analysis; format: functional, cell-based
Summary of the method: (§2)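 THP-1 cells, which carry homozygous STING HAQ, were treated for 6 h with vehicle or the agonist at 50 μM. Cells were then harvested, and MX1 and OAS1 expression was measured by RT-qPCR.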

THP-1 [4] = experiment: Upregulation of OAS1 expression in human THP-1 cells at 50 uM measured after 6 hrs by RT-qPCR analysis; format: functional, cell-based; summary of the method: as §2
[5] = Upregulation of IRF7 expression in human Primary macrophage transduced with lentivirus FG12-EFlp-EGFRt-p2A-STING A230 assessed as fold change measured after 6 hrs by RT-qPCR analysis; format: functional; summary of the method: as §1
Macrophage [6] = experiment: Upregulation of IRF7 expression in human Primary macrophage measured after 6 hrs by RT-qPCR analysis; format: functional, cell-based; summary of the method: as §1
PBMC = experiment: Induction of MX1 gene expression in human PBMC cells harbouring STING A230 allele at 50 uM measured after 6 hrs by RT-qPCR analysis; format: functional, cell-based
Summary of the method: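 Primary PBMCs from 15 independent healthy donors were exposed to 50 μM agonist for 6 h. The 2′,3′-cGAMP comparator was given at 1 μg/mL. Cells were then harvested, and MX1 expression was measured by RT-qPCR. Values come from the donor carrying the STINGA230 allele.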

[7] = Upregulation of MX1 expression in human Primary macrophage transduced with lentivirus FG12-EFlp-EGFRt-p2A-STING A230 assessed as fold change measured after 6 hrs by RT-qPCR analysis; format: functional; summary of the method: as §1
[8] = Homo sapiens, THP-1, 48 h, read-out: EC50

Structure (SMILES)	EC50 ([1]; thp-1)	also measured
COC(=O)COc1nnc2c3c(C)c(C)sc3ncn12	Not Active	–
COC(=O)CSc1nnc2c3c4c(sc3ncn12)CCC4	–	EC50 [1, 8]: 7.3 µM
COC(=O)CSc1nnc2c3ccsc3ncn12	Not Active	–
CCOC(=O)CSc1nnc2c3c(C)c(C)sc3ncn12	–	EC50 [1, 8]: 8.8 µM
COC(=O)C[S+]([O-])c1nnc2c3c(C)c(C)sc3ncn12 (configuration not stated)	Not Active	–
Cc1sc2ncn3c(SCC(=O)OC(C)C)nnc3c2c1C	–	EC50 [1, 8]: 13.4 µM
COC(=O)CSc1ncc2c3c(C)c(C)sc3ncn12	Not Active	–
CCc1cc2c(ncn3c(SCC(=O)OC)nnc23)s1	–	EC50 [1, 8]: 6.9 µM
COC(=O)CNC(=O)n1cnc2sc(C)c(C)c2c1=O	Not Active	–
COC(=O)CSc1nnc2c3c(C)c(C)oc3ncn12	Not Active	–
COC(=O)CSc1nnc2c3c4c(sc3ncn12)CCCC4	Not Active	–
COC(=O)CSc1nnc2c3c(C)c(C)sc3ncn12	–	Activity (Macrophage [2]): inactive; Activity (THP-1 [3]): Active; EC50 [1, 8]: 5.71 µM; Activity (THP-1 [4]): Active; fold change (FC) [5]: 5; Activity (Macrophage [6]): inactive; Activity (PBMC): Active; fold change (FC) [7]: 10
COC(=O)CSc1nnc2c3cc(OC)c(OC)cc3ncn12	Not Active	–
Cc1sc2ncn3c(SC4CCOC4=O)nnc3c2c1C (configuration not stated)	Not Active	–
Cc1sc2ncn3c(Sc4nnn[nH]4)nnc3c2c1C	Not Active	–
COC(=O)CSc1nnc2c3c(C)c(C)sc3nc(C)n12	Not Active	–
COC(=O)CSc1nnc2c3c(C)c(C)n(C)c3ncn12	Not Active	–
COCc1sc2ncn3c(SCC(=O)OC)nnc3c2c1C	–	EC50 [1, 8]: 23.2 µM
COC(=O)CSc1nnc2c3c(C)c(Br)sc3ncn12	–	EC50 [1, 8]: 11.4 µM

Now from value to compound, other results behind:

EC50 ([1]; thp-1)	Structure (SMILES)	also measured
Not Active	COC(=O)CCSc1nnc2c3c(C)c(C)sc3ncn12	–
Not Active	Cc1sc2ncn3c(SCC(=O)OC(C)(C)C)nnc3c2c1C	–
Not Active	COC(=O)CCc1nnc2c3c(C)c(C)sc3ncn12	–
Not Active	COCc1c(C)sc2ncn3c(SCC(=O)OC)nnc3c12	–
Not Active	COC(=O)CSc1nnc2c3c(C)c(C)sc3ccn12	–
Not Active	COC(=O)Cc1nnc2c3c(C)c(C)sc3ncn12	–
